From ChEMBL document CHEMBL4364248, “Discovery of 1,2,4-oxadiazole-Containing hydroxamic acid derivatives as histone deacetylase inhibitors potential application in cancer therapy” (Eur J Med Chem, 2019)
Activity calls are given as the source filed them. No cut-off for these calls is given here.

Columns and labels:
[1] = biological target: Histone deacetylase 3/Nuclear receptor corepressor 2 (HDAC3/NCoR2) (Homo sapiens, UniProt O15379); assay: Inhibition of human recombinant full length C-terminal His-tagged HDAC3 (1 to 428 residues)/N-terminal GST-tagged NCOR2 (395 to 489 residues) expressed in Sf9 cells using Ac-peptide-AMC as substrate after 1 hr by fluorescence assay
Chain of Histone deacetylase 3/Nuclear receptor corepressor 2 (HDAC3/NCoR2) (O15379 whole entry, the tested form may be a part): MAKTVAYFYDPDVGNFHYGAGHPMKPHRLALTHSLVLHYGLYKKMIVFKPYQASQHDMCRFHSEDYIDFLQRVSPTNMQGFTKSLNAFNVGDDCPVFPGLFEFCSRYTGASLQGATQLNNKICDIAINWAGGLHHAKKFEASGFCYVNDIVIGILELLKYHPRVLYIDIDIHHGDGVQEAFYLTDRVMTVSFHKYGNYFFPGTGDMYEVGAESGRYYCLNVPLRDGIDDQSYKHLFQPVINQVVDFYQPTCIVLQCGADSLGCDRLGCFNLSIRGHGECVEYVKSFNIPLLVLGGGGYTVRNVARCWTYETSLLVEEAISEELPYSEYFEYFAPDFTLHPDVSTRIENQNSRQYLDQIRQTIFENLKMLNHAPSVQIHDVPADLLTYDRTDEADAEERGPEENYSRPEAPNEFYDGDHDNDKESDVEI
Chain of Histone deacetylase 3/Nuclear receptor corepressor 2 (HDAC3/NCoR2) (Q9Y618 whole entry, further chain, the tested form may be a part): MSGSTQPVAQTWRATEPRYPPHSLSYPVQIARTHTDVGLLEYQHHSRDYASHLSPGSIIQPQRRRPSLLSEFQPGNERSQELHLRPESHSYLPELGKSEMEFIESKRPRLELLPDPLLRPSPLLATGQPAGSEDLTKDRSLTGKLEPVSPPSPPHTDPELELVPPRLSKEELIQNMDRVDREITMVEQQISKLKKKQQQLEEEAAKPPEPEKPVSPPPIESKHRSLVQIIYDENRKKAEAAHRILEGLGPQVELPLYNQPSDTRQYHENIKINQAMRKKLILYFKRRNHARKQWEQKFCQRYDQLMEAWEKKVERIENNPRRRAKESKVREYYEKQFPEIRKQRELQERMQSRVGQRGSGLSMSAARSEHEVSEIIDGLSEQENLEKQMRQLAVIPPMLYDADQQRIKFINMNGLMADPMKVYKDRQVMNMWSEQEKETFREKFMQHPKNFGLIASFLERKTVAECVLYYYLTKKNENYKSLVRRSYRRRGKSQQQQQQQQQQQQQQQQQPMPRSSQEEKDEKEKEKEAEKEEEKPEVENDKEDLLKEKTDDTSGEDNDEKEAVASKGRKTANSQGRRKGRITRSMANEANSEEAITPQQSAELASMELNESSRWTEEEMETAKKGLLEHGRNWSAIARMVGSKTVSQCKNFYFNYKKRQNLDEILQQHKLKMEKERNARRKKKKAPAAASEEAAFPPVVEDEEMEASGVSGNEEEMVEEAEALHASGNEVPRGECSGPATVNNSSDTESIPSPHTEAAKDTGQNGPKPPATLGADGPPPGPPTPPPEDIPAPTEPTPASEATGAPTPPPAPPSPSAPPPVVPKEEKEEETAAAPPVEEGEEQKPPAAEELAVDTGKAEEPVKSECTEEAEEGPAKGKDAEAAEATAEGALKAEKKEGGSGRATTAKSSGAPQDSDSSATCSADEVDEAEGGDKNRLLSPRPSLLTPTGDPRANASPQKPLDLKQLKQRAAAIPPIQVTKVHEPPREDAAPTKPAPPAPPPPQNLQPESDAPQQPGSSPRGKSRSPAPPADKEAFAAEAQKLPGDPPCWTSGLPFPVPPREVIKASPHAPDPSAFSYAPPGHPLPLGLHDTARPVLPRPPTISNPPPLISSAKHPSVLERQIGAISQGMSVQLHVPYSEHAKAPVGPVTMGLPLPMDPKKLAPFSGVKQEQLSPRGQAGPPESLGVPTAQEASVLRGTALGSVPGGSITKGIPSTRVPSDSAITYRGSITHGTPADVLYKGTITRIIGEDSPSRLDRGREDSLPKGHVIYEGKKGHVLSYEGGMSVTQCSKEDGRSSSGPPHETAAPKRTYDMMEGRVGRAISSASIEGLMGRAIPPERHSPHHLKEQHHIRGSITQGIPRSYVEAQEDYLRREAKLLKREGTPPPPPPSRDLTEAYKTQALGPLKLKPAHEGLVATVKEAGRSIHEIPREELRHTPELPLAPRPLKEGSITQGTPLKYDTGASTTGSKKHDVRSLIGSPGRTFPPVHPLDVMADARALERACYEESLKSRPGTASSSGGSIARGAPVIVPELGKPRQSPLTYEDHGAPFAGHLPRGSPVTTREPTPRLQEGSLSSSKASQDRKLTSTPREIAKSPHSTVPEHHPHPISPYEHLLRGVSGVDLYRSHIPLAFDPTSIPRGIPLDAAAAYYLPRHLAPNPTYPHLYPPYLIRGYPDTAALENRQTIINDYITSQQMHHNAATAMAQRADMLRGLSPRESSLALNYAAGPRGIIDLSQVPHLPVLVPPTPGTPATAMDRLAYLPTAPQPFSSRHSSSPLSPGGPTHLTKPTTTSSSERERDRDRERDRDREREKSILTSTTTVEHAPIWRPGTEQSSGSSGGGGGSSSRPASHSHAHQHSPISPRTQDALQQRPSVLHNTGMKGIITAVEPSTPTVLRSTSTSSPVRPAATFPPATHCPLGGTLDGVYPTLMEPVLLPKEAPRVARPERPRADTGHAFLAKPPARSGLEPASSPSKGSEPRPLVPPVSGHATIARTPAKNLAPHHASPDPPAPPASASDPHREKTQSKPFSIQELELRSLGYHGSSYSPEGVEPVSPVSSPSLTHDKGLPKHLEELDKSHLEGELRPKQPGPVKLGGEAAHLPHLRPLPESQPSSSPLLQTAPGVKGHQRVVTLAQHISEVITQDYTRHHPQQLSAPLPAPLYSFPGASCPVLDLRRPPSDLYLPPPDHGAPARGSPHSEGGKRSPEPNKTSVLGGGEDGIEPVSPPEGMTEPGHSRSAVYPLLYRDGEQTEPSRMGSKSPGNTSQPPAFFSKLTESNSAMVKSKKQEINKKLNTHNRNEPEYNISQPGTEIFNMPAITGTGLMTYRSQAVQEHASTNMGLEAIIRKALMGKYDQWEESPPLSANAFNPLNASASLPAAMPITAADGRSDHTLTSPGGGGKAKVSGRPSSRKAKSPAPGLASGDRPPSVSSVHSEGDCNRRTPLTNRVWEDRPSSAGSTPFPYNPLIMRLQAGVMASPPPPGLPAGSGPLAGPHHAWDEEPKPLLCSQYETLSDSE

Histone deacetylase 5 = Histone deacetylase 5 (Homo sapiens, UniProt Q9UQL6); assay: Inhibition of recombinant full length N-terminal GST-tagged human HDAC5 expressed in baculovirus infected Sf9 cells using Ac-peptide-AMC as substrate after 1 hr by fluorescence assay
Chain of Histone deacetylase 5 (Q9UQL6 whole entry, the tested form may be a part): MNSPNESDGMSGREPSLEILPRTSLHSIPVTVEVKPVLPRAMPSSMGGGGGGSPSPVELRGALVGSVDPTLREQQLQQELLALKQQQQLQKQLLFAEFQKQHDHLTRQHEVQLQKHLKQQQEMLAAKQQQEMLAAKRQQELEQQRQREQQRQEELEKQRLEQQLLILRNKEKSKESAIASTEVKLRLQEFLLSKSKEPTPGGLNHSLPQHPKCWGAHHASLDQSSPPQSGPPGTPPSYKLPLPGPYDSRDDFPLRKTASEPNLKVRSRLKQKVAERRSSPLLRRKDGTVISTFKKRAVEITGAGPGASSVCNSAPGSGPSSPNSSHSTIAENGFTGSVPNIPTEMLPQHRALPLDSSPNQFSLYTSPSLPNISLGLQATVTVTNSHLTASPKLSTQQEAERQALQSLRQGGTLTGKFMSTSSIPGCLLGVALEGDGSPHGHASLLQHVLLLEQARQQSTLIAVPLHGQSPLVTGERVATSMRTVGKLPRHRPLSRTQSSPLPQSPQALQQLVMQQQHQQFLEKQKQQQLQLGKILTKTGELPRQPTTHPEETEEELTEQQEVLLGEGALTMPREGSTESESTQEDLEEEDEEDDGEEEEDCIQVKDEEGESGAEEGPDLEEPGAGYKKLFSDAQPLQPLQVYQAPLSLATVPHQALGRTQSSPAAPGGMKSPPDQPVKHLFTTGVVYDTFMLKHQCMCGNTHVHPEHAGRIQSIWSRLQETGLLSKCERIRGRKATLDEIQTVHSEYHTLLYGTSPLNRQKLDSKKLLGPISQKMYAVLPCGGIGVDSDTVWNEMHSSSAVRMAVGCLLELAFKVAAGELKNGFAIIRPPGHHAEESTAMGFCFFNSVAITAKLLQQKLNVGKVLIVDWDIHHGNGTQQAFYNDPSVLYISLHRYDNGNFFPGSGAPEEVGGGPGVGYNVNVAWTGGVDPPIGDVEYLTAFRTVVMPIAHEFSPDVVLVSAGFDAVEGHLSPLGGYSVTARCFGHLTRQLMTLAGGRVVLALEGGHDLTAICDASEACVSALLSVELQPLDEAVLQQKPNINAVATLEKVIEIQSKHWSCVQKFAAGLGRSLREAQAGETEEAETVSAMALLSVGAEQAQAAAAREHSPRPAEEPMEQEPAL

Histone deacetylase 9 = Histone deacetylase 9 (Homo sapiens, UniProt Q9UKV0); assay: Inhibition of recombinant C-terminal His-tagged human HDAC9 (604 to 1066 residues) expressed in baculovirus infected Sf9 cells using Ac-peptide-AMC as substrate after 1 hr by fluorescence assay
Histone deacetylase 11 = Histone deacetylase 11 (Homo sapiens, UniProt Q96DB2); assay: Inhibition of recombinant full length human HDAC11 expressed in baculovirus infected Sf9 cells using Ac-peptide-AMC as substrate after 1 hr by fluorescence assay
Chain of Histone deacetylase 11 (Q96DB2 whole entry): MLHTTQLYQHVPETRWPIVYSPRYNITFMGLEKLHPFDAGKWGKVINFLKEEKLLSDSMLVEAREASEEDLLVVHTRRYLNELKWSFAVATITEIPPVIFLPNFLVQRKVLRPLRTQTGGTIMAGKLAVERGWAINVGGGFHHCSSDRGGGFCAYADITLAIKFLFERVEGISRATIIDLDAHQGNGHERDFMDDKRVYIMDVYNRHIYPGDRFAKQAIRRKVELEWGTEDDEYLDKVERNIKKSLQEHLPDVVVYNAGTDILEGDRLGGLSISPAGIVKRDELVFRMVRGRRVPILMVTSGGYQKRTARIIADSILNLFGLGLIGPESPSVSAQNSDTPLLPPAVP

HCT-116 = assay: Antiproliferative activity against human HCT116 cells after 72 hrs by MTT assay; assay type: functional, cell-based; conditions: HCT-116, 72 h
SK-OV-3 = assay: Antiproliferative activity against human SKOV3 cells after 72 hrs by MTT assay; assay type: functional, cell-based; conditions: SK-OV-3, 72 h
MDA-MB-231 = assay: Antiproliferative activity against human MDA-MB-231 cells after 72 hrs by MTT assay; assay type: functional, cell-based; conditions: MDA-MB-231, 72 h
[2] = Antiproliferative activity against human ARD cells after 72 hrs by MTT assay; assay type: functional, cell-based
RPMI-8226 = assay: Antiproliferative activity against human RPMI8226 cells after 72 hrs by MTT assay; assay type: functional, cell-based; conditions: RPMI-8226, 72 h
Ramos = assay: Antiproliferative activity against human Ramos cells after 72 hrs by MTT assay; assay type: functional, cell-based
[3] = biological target: Histone deacetylase 1/2/3 (Homo sapiens) (UniProt Q13547+O15379+Q92769); assay: Inhibition of HDAC1/2/3 in human MM1S cells assessed as upregulation of H3 acetylation at 40 nM after 6 hrs by Western blot analysis; assay type: cell-based
JeKo-1 [4] = assay: Cell cycle arrest in human JeKo1 cells assessed as accumulation at G1 phase at 100 nM after 24 hrs by propidium iodide staining based flow cytometric analysis (reference value: 63.16 %); assay type: functional
JeKo-1 [5] = assay: Induction of apoptosis in human JeKo1 cells assessed as viable cells at 10 nM after 48 hrs by annexin V-FITC/propidium iodide staining-based flow cytometric method (reference value: 91.6 %); assay type: functional; conditions: JeKo-1, 48 h, read-out: Activity
Method in brief: (§1)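 Jeko-1 cells were grown in RPMI-1640 with 10% FBS at 37 °C under 5% CO2. They were exposed to 0, 10, 100 or 1000 nM for 48 h, then apoptosis induction was analysed.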

JeKo-1 [6] = assay: Induction of apoptosis in human JeKo1 cells assessed as viable cells at 100 nM after 48 hrs by annexin V-FITC/propidium iodide staining-based flow cytometric method (reference value: 91.6 %); assay type: functional; conditions: JeKo-1, 48 h, read-out: Activity; method in brief: as §1
JeKo-1 [7] = assay: Induction of apoptosis in human JeKo1 cells assessed as early apoptotic cells at 100 nM after 48 hrs by annexin V-FITC/propidium iodide staining-based flow cytometric method (reference value: 3.34 %); assay type: functional; method in brief: as §1
JeKo-1 [8] = assay: Induction of apoptosis in human JeKo1 cells assessed as late apoptotic cells at 100 nM after 48 hrs by annexin V-FITC/propidium iodide staining-based flow cytometric method (reference value: 3.07 %); assay type: functional; method in brief: as §1
JeKo-1 [9] = assay: Induction of apoptosis in human JeKo1 cells assessed as viable cells at 1000 nM after 48 hrs by annexin V-FITC/propidium iodide staining-based flow cytometric method (reference value: 91.6 %); assay type: functional; conditions: JeKo-1, 48 h, read-out: Activity; method in brief: as §1
JeKo-1 [10] = assay: Induction of apoptosis in human JeKo1 cells assessed as early apoptotic cells at 1000 nM after 48 hrs by annexin V-FITC/propidium iodide staining-based flow cytometric method (reference value: 3.34 %); assay type: functional; method in brief: as §1
JeKo-1 [11] = assay: Induction of apoptosis in human JeKo1 cells assessed as late apoptotic cells at 1000 nM after 48 hrs by annexin V-FITC/propidium iodide staining-based flow cytometric method (reference value: 3.07 %); assay type: functional; method in brief: as §1
JeKo-1 [12] = assay: Induction of apoptosis in human JeKo1 cells assessed as necrotic cells at 1000 nM after 48 hrs by annexin V-FITC/propidium iodide staining-based flow cytometric method (reference value: 2.03 %); assay type: functional; method in brief: as §1
JeKo-1 [13] = assay: Induction of cell cycle arrest in human JeKo1 cells assessed as accumulation at G1 phase after 24 hrs by propidium iodide staining-based flow cytometric method; assay type: functional
[14] = Half life in Sprague-Dawley rat at 5 mg/kg, iv measured upto 24 hrs by LC-MS/MS analysis; assay type: ADME, organism-based; conditions: in vivo
Method in brief: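 SD rats (200-250 g), six per time point, given 5 mg/kg as a tail-vein bolus or orally. Blood was taken by cardiac puncture before dosing and at 5, 15, 30, 45 min and 1, 2, 4, 6, 8, 10, 12 and 24 h. Plasma was spun at 4000 g for 15 min at 4 °C and stored at -80 °C. Analysis was LC-MS/MS with multiple-reaction monitoring, followed by noncompartmental analysis.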

Daudi [15] = assay: Antitumour activity against human Daudi cells xenografted in NOD/SCID mouse assessed as reduction in tumour growth at 10 mg/kg, iv treated on day 1,3 and 5 per week and measured for every 2 days; assay type: functional; conditions: read-out: TGI
Method in brief: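 Daudi cells (107 in 100 µL serum-free RPMI 1640) were injected s.c. into the right flank of 5–6 week female NOD/SCID mice. At 100–200 mm3, mice were randomized six per group. Dosing was 10 mg/kg i.v. or 20 mg/kg p.o. in 8% HP-β-CD on days 1, 3 and 5 each week. Tumors were measured by caliper every 2 days, with TV = length × width² × 0.5.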

Daudi [16] = assay: Antitumour activity against human Daudi cells xenografted in NOD/SCID mouse assessed as DNA damage at 20 mg/kg, po treated on day 1,3 and 5 per week; assay type: functional, organism-based
Method in brief: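 Daudi s.c. xenografts in female NOD/SCID mice (5–6 weeks) were randomized six per group at 100–200 mm3. Dosing was 10 mg/kg i.v. or 20 mg/kg p.o. in 8% HP-β-CD on days 1, 3 and 5 weekly. Tumors were collected at study end for immunohistochemistry, with comparison to the control group.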

[17] = Toxicity in NOD/SCID mouse xenografted with human Daudi cells at 20 mg/kg, po treated on day 1,3 and 5 per week and measured for every 2 days; assay type: organism-based; conditions: in vivo, 48 h
Method in brief: (§2)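 Female NOD/SCID mice (5–6 weeks) bearing s.c. Daudi xenografts, six per group. Dosing was 10 mg/kg i.v. or 20 mg/kg p.o. in 8% HP-β-CD on days 1, 3 and 5 weekly. Behaviour was observed, and organ tissues were collected at sacrifice for H&E staining.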

[18] = Toxicity in NOD/SCID mouse xenografted with human Daudi cells at 10 mg/kg, iv treated on day 1,3 and 5 per week and measured for every 2 days; assay type: organism-based; conditions: in vivo, 48 h; method in brief: as §2

IC50 [1]: 3 nM
IC50 (Histone deacetylase 5): 540 nM
IC50 (Histone deacetylase 9): 441 nM
IC50 (Histone deacetylase 11): > 10000 nM
IC50 (HCT-116): 16 nM
IC50 (SK-OV-3): 20.5 nM
IC50 (MDA-MB-231): 25.6 nM
IC50 (RPMI-8226): 15.6 nM
IC50 (Ramos): 17.8 nM
inhibition [3]: Active
half-life [14]: 23.4 min
Compound: Cc1ccc(CN2CCC(c3noc(CN(C)c4ncc(C(=O)NO)cn4)n3)CC2)cc1
IC50 [2]: 44.9 nM
Activity (JeKo-1 [4]): 80.74%
viability at 0.01 µM (JeKo-1 [5]): 91.8%
viability at 0.1 µM (JeKo-1 [6]): 54.3%
Activity (JeKo-1 [7]): 28.3%
Activity (JeKo-1 [8]): 17.3%
viability at 1 µM (JeKo-1 [9]): 26.9%
Activity (JeKo-1 [10]): 42.7%
Activity (JeKo-1 [11]): 30.4%
Activity (JeKo-1 [12]): 0.096%
Activity (JeKo-1 [13]): Dose-dependent effect
inhibition in vivo at 10 mg/kg (Daudi [15]): 46.1%
Activity (Daudi [16]): Active
Activity [17]: Non-Toxic
Activity [18]: Non-Toxic
